# Screening data as filed in PubChem BioAssay.
# IDE cell activ: activators of human insulin-degrading enzyme in cells. P14735. HEK cells, FAbeta-B cleavage, fluorescence polarization; 0% vehicle, 100% cell-free pure enzyme wells. activation, % at 5.96 µM. 340,000 tested, 0.073% active. AID 493087;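 active means activation above the mean of all tested compounds plus 3 SD, set per screening campaign, cut at about 17% in these data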
# CSN deneddyl inh: CSN deneddylation inhibition; AID 651999; Q92905; 360,000 tested, 0.38% active; Purified CSN, SCF-Nedd8-OG deneddylation, fluorescence polarization; inhibition, % at 12.5 µM;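 active means pattern-corrected inhibition above about 35%, with an unprinted fluorescence ratio check between 0.5 and 1.5, limit read from the data, passing the limit was not always enough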;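 further: 0% = enzyme with substrate and 100% = substrate without enzyme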
#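 Detection – fluorescence polarization · System – HEK293T-derived human Csn5 enzyme · Controls – substrate-only high control, full reaction low control · Timing – 90 min, room temperature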
# TPT1 inhibitor: C. albicans TPT1 enzyme inhibition. recombinant caTPT1, FP RNA substrate dephosphorylation. inhibition, % at 5 µM. AID 1962. 300,000 tested, 0.81% active;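 active means inhibition above the mean of all tested compounds plus 3 SD, set per screening campaign, cut at about 24% in these data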;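 further: plate controls were DMSO alone for no effect and ferristatin control at 100 nM for full effect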
# IDE cell inh: inhibits human insulin-degrading enzyme in HEK cells | FAbetaB cleavage, fluorescence polarization | inhibition, % at 5.59 µM | P14735 | 320,000 tested, 0.41% active | AID 434962;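 active means percent inhibition above the average of all tested compounds plus 3 SD, set per screening campaign, cut at about 16% in these data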;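 further: IDE supplied by intact live HEK cells; FP after avidin binding of uncleaved biotin substrate so inhibition keeps polarization high; 0% = DMSO wells and 100% = 60 µM reference IDE inhibitor Ii1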
# HNF4A DNA FP: change in binding of human HNF4 alpha to DNA. activity change, % at 10 µM. HNF4a-FITC DNA binding, fluorescence polarization, 1 h. P41235. AID 1224865. 360,000 tested, 0.3% active; in the data active means activity change above about 30%, passing the limit was not always enough
# Rpn11 inh: Rpn11 (human) deubiquitinase inhibition | AID 588493 | human 26S proteasome, Ub4-pepOG fluorescence polarization; 20S core pre-blocked with epoxomicin | O00487 | 360,000 tested, 0.59% active | inhibition, % at 20 µM;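 active means inhibition at 20 µM, scaled to each plate's controls, above about 33%, limit read from the data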
# caTPT1 confirm: TPT1 (C. albicans) inhibition, confirmation | shares compounds with TPT1 inhibitor | recombinant caTPT1, fluorescence polarization, RNase T1 coupled | inhibition, % at 5 µM | 2,400 tested, 74% active | AID 2149;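 active means inhibition above the primary screen limit, the mean inhibition of all tested compounds plus 3 SD, cut at about 25% in these data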
# RNase T1 inh: blocks Aspergillus oryzae RNase T1, a TPT1 counter-screen | shares compounds with TPT1 inhibitor | AID 2153 | RNase T1 cleavage, fluorescence polarization, 1536-well | inhibition, % at 5 µM | 2,400 tested, 83% active;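 active means inhibition above the solvent-only control well mean plus 3 SD, limit set per screening run, cut at about 23% in these data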;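 further: plate controls were DMSO wells with enzyme for no effect and wells without RNase T1 for full effect; inhibitors block cleavage so intact labeled substrate keeps polarization high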
# * hit, by the source's call; . = not tested or not shown; ! = not active in a repeat. The list is not random: actives were taken first. Their share in the collection is about 1.7%.
SMILES,IDE cell activ,CSN deneddyl inh,TPT1 inhibitor,IDE cell inh,HNF4A DNA FP,Rpn11 inh,caTPT1 confirm,RNase T1 inh
Cc1ccc(/C=C2\SC(=S)N(c3cccnc3)C2=O)cc1,6,5,2,-2,4,0,.,.
CN(C)CCCn1c(N)c(C#N)c2nc3ccccc3nc21,.,20,26*,1,91,.,30*,43*
C=CCN1/C(=C2/SC(=S)N(C)C2=O)Sc2ccccc21,.,.,35*,0,.,.,59*,73*
O=C(/C=C/c1cn(CC(O)CN2CCOCC2)c2ccccc12)c1cccs1 (stereo not given),.,.,63*,7,.,.,82*,88*
O=C1c2ccccc2C(c2nnnn2-c2ccc3c(c2)OCCO3)N1Cc1cccnc1 (stereo not given),.,4,.,.,0,.,.,.
CCCNC(=O)N[C@H]1CC[C@@H](CCn2cc(-c3cccc(F)c3)nn2)O[C@@H]1CO,.,0,.,.,5,.,.,.
Oc1ccc(Nc2nc3ccccc3nc2Nc2ccc(O)cc2)cc1,-8,29,52*,0,44*,53*,49*,67*
CC1=NN(c2ccccc2)C(=O)/C1=C\C=C1\N(C)c2ccccc2C1(C)C,-1,33,61*,12,70*,.,51*,64*
COc1ccc(C2=NNC(c3cc(Cl)cc4c3OCOC4)C2)c(O)c1 (stereo not given),.,.,37*,0,.,.,19,28*
O=C(C1=NN(c2ccccc2)C2C(=O)N(c3ccc(Cl)cc3)C(=O)C12)c1ccccc1 (stereo not given),-18,9,33*,15,5,4,23,35*
CCn1c2ccccc2c2c3ncc4cccn4c3ccc21,-6,28,33*,1,24,.,15,22*
CN(C)CCN1C(=O)C(O)=C(C(=O)c2cc3ccccc3o2)C1c1ccc(N(C)C)cc1 (stereo not given),-5,3,32*,13,0,31,21,35*
CC(C)(C)NC(=O)CSc1nc(O)cc(=O)n1-c1ccccc1F,-3,56*,109*,5,78*,.,84*,94*
C=CCN1C(=O)CS/C1=C(\C#N)S(=O)(=O)c1ccc(C)cc1,-18,0,74*,15,5,2,10,14
O=S1(=O)CC(N2CC=CC2)CN1Cc1cn(Cc2ccccc2)nn1 (stereo not given),.,-7,.,.,0,.,.,.
CCOC(=O)CCCCCC(=O)Nc1ccc2c(c1)C(=O)N([C@@H](C)CO)C[C@@H](C)[C@H](CN(C)C(=O)Nc1ccccc1)OCCCC[C@H](C)O2,.,3,.,.,1,-2,.,.
CNC(=O)c1c(NC(=O)c2ccc(S(=O)(=O)N(C)c3ccccc3)cc2)sc2c1CCN(C(C)C)C2,.,.,125*,16,.,.,161*,149*
Cc1cc(/C=C2/C(=O)N(C)C(=S)N2C)c(C)n1C1CC1,-2,6,30*,-3,12,8,46*,55*
Cc1ccc(CN2C(=O)CSCC2(C)C(=O)NC(C)C)cc1 (stereo not given),.,-1,.,.,0,.,.,.
O=C(O)CCn1cc(/C=C2\SC(=S)NC2=O)c(-c2ccccc2)n1,.,10,54*,11,4,17,1,7
CCN(CC)C(=O)Cn1cc(C(=O)C(=O)Nc2ccc3c(c2)OCO3)c2ccccc21,.,-1,.,.,-3,0,.,.
Cc1ccc(NC(=O)CCS(=O)(=O)c2ccc3nc(C)sc3c2)c(C)c1,.,0,.,.,8,2,.,.
Cc1ccc(C(=O)N(CCC2=CCCCC2)c2c(N)n(Cc3ccccc3)c(=O)[nH]c2=O)o1,3,3,-1,-9,1,-5,.,.
CC1(C)OC(=O)C2=C(C[C@@H](C3CCCC3)O[C@H]2CCc2cccc(Cl)c2)O1,.,0,.,.,-1,.,.,.
O=C1NC(=S)SC1=Cc1ccccc1Br,4,5,.,.,0,7,.,.
